Test results as given in ChEMBL document CHEMBL4823270, “A first-in-class anticancer dual HDAC2/FAK inhibitors bearing hydroxamates/benzamides capped by pyridinyl-1,2,4-triazoles” (Eur J Med Chem, 2021).
Active and inactive are the calls of the source. The rule behind the calls is not given here.

Assays:
HCT-116 = experiment: Growth inhibition of human HCT-116 cells at 10 uM incubated for 24 hrs by MTT assay relative to control; format: functional; details: read-out: GI
Method in brief: (§1)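 Cells seeded at 1 × 10^4 per well, cultured overnight, then exposed to 10 μM compound or DMSO (negative control) for 24 h. After a PBS wash, MTT (2 mg/ml) was added for 4 h at 37°C and formazan dissolved in DMSO. OD read at 570 nm. Growth inhibition = 1 − (OD treated/OD control); at least three independent experiments.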

KG-1 = experiment: Growth inhibition of human KG-1 cells at 10 uM incubated for 24 hrs by MTT assay relative to control; format: functional; details: KG-1, 24 h; method in brief: as §1
A498 [1] = experiment: Growth inhibition of human A498 cells at 10 uM incubated for 24 hrs by MTT assay relative to control; format: functional; details: read-out: GI; method in brief: as §1
A498 [2] = experiment: Antiproliferative activity against human A498 cells assessed as cell growth inhibition incubated for 24 hrs by MTT assay; format: functional, cell-based; details: A498, 24 h
CAKI-1 [3] = experiment: Antiproliferative activity against human CAKI-1 cells assessed as cell growth inhibition incubated for 24 hrs by MTT assay; format: functional, cell-based; details: CAKI-1, 24 h
Histone deacetylase 2 [4] = molecular target: T1, Histone deacetylase 2 (Homo sapiens, UniProt Q92769); experiment: Inhibition of human full-length recombinant HDAC2 preincubated for 5 mins followed by HDAC substrate addition and further incubated for 45 mins by fluorescence microplate reader assay
[5] = molecular target: T2, Protein deacetylase HDAC6 (Homo sapiens, UniProt Q9UBN7); experiment: Inhibition of human full-length recombinant HDAC6 preincubated for 5 mins followed by HDAC substrate addition and further incubated for 45 mins by fluorescence microplate reader assay
T2 sequence (Q9UBN7 whole entry): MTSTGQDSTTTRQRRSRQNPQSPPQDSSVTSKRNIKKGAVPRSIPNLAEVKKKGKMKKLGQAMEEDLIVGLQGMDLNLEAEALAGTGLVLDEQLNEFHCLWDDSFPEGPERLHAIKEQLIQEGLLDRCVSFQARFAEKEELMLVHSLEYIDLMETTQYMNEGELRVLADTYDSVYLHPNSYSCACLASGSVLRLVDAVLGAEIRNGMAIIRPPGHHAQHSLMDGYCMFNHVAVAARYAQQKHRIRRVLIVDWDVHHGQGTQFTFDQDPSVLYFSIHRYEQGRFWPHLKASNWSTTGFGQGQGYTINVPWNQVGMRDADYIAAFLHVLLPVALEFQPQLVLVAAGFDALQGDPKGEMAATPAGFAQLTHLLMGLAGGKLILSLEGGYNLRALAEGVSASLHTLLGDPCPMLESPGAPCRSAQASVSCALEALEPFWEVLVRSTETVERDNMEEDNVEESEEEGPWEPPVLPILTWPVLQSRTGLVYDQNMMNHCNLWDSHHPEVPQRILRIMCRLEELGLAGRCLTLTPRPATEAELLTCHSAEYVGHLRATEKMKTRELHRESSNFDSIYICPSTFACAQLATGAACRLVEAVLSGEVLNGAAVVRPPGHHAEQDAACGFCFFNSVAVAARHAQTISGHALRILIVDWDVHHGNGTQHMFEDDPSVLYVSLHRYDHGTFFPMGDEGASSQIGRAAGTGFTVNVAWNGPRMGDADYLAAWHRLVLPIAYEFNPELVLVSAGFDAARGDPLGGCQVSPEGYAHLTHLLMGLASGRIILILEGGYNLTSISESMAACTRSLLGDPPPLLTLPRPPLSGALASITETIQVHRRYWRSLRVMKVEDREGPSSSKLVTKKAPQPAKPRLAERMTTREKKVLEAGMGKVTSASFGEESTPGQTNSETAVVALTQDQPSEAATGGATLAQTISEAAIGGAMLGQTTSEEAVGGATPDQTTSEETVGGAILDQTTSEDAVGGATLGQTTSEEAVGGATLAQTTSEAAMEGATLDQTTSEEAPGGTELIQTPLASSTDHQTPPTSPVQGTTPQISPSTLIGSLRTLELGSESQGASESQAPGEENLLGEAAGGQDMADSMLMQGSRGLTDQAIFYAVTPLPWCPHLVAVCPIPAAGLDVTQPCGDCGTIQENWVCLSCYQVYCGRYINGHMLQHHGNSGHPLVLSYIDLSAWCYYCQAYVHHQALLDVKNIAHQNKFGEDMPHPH

Histone deacetylase 8 = molecular target: T3, Histone deacetylase 8 (Homo sapiens, UniProt Q9BY41); experiment: Inhibition of human full-length recombinant C-terminal His-tagged HDAC8 expressed in baculovirus infected Sf9 insect cells preincubated for 5 mins followed by HDAC substrate addition and further incubated for 45 mins by fluorescence microplate reader assay
T3 sequence (Q9BY41 whole entry): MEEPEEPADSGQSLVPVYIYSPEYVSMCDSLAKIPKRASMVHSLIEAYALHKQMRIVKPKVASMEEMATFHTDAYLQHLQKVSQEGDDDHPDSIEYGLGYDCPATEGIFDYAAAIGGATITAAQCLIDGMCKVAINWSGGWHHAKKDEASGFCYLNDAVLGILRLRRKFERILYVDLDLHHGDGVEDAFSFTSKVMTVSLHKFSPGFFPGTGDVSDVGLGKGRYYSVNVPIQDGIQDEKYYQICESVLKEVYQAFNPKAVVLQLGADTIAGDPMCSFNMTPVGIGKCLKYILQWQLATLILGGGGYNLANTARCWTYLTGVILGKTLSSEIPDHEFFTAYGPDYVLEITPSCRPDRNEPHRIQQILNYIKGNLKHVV

Focal adhesion kinase 1 = Focal adhesion kinase 1 (Homo sapiens, UniProt Q05397); experiment: Inhibition of FAK (unknown origin) by FRET-based Z'-Lyte assay
Method in brief: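 Recombinant FAK kinase activity measured with the FRET-based Z'-LYTE format; the same platform was used for a kinase panel (FAK, FLT, FRK, IGF-1R, BTK). IC50 values determined.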

Histone deacetylase 2 [6] = molecular target: T1, Histone deacetylase 2; experiment: Inhibition of HDAC2 in human CAKI-1 cells assessed as reduction in HDAC2 expression by Western blot analysis; format: cell-based
Method in brief: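 40 μg protein (Bradford) resolved by SDS-PAGE, transferred to PVDF, blocked 1 h in milk or BSA. Primary antibody overnight, HRP secondary 1 h, ECL detection; β-actin as loading control.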

CAKI-1 [7] = experiment: Induction of cell cycle arrest in human CAKI-1 cells assessed as accumulation at G2/M phase incubated for 24 hrs by propidium iodide based flow cytometry analysis (reference value: 5.5 %); format: functional
Method in brief: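 Cells at 1 × 10^5/mL treated with 0.75 or 1.5 μM compound or DMSO (negative control) for 24 h, harvested and washed in PBS. Fixed by dropwise ice-cold 80% ethanol with vortexing, held overnight, washed twice, PI-stained 20 min in the dark. Phase distribution read by flow cytometry.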

[8] = molecular target: Signal transducer and activator of transcription 3 (Homo sapiens) (UniProt P40763); experiment: Inhibition of STAT3 activation in human A498 cells measured after 24 hrs by Western blot analysis; format: cell-based
A498 [9] = experiment: Induction of apoptosis in human A498 cells assessed as activation of caspase-8 measured after 24 hrs by ELISA relative to control; format: functional
A498 [10] = experiment: Induction of apoptosis in human A498 cells assessed as activation of caspase-9 measured after 24 hrs by ELISA relative to control; format: functional

T1 sequence (Q92769 whole entry): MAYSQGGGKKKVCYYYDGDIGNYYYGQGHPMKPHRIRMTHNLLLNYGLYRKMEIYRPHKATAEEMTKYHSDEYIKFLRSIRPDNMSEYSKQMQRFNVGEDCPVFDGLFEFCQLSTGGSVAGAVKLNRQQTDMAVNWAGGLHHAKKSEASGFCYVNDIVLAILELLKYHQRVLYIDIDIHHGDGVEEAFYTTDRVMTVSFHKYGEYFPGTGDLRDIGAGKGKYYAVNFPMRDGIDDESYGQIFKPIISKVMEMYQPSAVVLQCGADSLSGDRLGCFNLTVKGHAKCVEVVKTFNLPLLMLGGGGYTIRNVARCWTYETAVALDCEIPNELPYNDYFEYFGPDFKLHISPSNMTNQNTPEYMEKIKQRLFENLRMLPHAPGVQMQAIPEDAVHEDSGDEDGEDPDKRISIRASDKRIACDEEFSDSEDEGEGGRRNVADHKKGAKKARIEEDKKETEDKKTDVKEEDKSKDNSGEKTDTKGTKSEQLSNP
Sequence of Signal transducer and activator of transcription 3 (Homo sapiens) (P40763 whole entry): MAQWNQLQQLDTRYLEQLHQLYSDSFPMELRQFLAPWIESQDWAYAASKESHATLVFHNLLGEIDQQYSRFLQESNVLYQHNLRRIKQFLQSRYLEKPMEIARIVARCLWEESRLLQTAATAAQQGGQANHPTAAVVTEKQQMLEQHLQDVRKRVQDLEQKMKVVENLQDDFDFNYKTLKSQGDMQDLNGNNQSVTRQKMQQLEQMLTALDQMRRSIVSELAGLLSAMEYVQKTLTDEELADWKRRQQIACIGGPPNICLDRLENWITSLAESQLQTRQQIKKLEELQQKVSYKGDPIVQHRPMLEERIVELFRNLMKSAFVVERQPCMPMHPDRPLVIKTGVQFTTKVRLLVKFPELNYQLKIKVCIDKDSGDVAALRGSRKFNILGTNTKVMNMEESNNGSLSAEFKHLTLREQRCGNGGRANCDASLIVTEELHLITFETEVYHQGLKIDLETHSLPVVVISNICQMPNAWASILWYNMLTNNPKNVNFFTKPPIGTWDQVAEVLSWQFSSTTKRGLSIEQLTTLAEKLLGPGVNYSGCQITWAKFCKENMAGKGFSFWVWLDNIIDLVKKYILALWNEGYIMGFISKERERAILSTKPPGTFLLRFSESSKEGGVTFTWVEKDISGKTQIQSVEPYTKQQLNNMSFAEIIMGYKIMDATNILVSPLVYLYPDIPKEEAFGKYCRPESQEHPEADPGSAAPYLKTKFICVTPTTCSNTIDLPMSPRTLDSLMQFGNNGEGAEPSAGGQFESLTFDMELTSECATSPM
Sequence of Focal adhesion kinase 1 (Q05397 whole entry): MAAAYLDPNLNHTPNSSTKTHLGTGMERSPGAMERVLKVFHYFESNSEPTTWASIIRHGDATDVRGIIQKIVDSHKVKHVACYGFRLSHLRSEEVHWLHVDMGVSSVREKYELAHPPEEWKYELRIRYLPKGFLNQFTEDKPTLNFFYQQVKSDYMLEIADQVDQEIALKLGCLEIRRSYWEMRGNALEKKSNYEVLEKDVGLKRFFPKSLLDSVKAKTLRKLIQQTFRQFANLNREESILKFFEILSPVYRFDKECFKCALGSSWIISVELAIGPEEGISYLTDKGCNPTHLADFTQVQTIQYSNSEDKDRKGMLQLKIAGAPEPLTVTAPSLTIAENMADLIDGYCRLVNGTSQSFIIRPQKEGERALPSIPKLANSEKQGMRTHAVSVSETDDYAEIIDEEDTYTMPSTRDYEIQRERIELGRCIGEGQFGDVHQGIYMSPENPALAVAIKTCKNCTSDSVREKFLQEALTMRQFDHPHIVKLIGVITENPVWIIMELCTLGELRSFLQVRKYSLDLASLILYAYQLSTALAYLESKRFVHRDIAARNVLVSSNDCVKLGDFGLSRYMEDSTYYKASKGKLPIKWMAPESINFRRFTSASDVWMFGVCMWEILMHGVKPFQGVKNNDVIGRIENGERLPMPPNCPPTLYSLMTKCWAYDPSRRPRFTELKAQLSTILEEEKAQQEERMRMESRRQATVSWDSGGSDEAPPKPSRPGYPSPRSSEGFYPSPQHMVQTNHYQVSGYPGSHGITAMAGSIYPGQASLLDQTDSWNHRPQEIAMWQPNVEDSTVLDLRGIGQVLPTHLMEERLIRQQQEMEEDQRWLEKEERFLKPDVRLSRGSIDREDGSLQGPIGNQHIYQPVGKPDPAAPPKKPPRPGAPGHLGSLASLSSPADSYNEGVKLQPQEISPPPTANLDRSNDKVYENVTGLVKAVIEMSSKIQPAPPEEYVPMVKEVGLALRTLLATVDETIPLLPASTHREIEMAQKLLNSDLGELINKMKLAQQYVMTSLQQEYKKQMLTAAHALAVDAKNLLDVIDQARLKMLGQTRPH

`Cn1c(SCCCCCC(=O)NO)nnc1-c1ccncc1` gave an inhibition of growth at 10 µM (HCT-116) of 60.1%, an inhibition in vitro at 10 µM (KG-1) of 84.2% and an inhibition of growth at 10 µM (A498 [1]) of 99.8%. For the same compound, the IC50 (A498 [2]) was 950 nM, the IC50 (CAKI-1 [3]) was 1230 nM and the IC50 (Histone deacetylase 2 [4]) was 90 nM. The IC50 [5] was 13900 nM, the IC50 (Histone deacetylase 8) was 7100 nM and the IC50 (Focal adhesion kinase 1) was 12.6 nM. The inhibition (Histone deacetylase 2 [6]) was “Active”, the Activity (CAKI-1 [7]) was 35% and the inhibition [8] was “Active”. The “fold change (FC)” value (A498 [9]) was 3 and the “fold change (FC)” value (A498 [10]) was 6.
